Experimental data published in ChEMBL document CHEMBL1145100, “Structure-activity relationship of imidazo[1,2-a]pyridines as ligands for detecting beta-amyloid plaques in the brain” (J Med Chem, 2003).
pKi: −log10 of the molar value.

Target: Amyloid-beta precursor protein (Homo sapiens, UniProt P05067)
Assay: Inhibition constant against [125I]-7 (TZDM) binding to Amyloid beta 1-40 aggregates
Procedure, shortened: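 Abeta40 peptide aggregated at 0.5 mg/mL in pH 7.4 buffer (10 mM sodium phosphate, 1 mM EDTA), 37 °C for 36-42 h with shaking. Competition in 1 mL of 40% EtOH: fibrils 10-50 nM final, radiotracer 0.05 nM, inhibitors 10^-5 to 10^-10 M. Nonspecific binding with 2 µM thioflavin-T. Incubated 3 h at room temperature, then GF/B filtration with 10% ethanol washes and gamma counting. Ki from nonlinear regression.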

Chain of Amyloid-beta precursor protein (P05067 whole entry): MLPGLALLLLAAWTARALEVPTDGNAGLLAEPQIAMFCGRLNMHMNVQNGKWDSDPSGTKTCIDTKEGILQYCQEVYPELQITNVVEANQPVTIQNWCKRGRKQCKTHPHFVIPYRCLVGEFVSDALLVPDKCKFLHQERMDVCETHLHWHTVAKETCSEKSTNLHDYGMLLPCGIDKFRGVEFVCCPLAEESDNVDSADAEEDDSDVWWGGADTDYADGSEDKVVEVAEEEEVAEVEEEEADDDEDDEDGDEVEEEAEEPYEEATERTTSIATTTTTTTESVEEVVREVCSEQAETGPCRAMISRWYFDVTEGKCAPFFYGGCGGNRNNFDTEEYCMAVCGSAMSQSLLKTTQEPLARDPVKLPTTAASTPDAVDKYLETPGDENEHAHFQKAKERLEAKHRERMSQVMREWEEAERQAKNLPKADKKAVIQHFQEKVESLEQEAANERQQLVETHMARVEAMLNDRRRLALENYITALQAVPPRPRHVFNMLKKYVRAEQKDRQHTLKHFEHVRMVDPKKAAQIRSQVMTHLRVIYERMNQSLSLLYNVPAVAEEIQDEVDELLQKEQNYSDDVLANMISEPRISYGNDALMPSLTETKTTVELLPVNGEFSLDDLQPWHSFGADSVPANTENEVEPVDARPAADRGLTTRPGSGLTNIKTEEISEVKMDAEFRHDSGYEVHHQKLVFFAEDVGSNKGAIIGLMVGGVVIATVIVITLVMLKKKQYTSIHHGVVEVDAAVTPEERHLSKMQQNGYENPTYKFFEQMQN

pKi: 6.47
Structure (SMILES): CN(C)c1ccc2nc(-c3ccc(Br)cc3)cn2c1
